Assay results pooled from the literature.
Compare with care: the assays were run in different laboratories.
Target: MAP kinase-interacting serine/threonine-protein kinase 2 (MKNK2, Homo sapiens, UniProt Q9HBH9)

Compound | assay | setting | remaining binding
FC(F)(F)Oc1cccc(-c2cnc3ccc(-c4ccncc4)nn23)c1 | cell-free assay, competition with immobilised ligand | 5 µM | 21%
CN(C)c1nccc(-c2cnc3ncccn23)n1 | binding | 1 µM | 46%
COc1cnc(Nc2cccc(S(N)(=O)=O)c2)nc1N1CCN(c2ccccc2)CC1 | binding, competition with immobilised ligand | 1 µM | 59%
C[C@@H]1CN(c2ccc3ncc(-c4ccc5[nH]nc(C6CC6)c5c4)n3n2)C[C@H](C)O1 | binding, competition with immobilised ligand | 0.5 µM | 45%
COc1cnc(Nc2cccc(S(N)(=O)=O)c2)nc1N1CCN(c2ccccc2)C(=O)C1 | binding, competition with immobilised ligand | 1 µM | 59%
COc1ncc2cc3ccccc3nc2c1C#N | cell-free assay, competition with immobilised ligand | 5 µM | 98%
Cn1nc(C(F)(F)F)cc1-c1cnc(N2CCc3cc(S(=O)(=O)Nc4c(F)cc(Cl)cc4F)cc(N4CCCC4=O)c32)nc1 | cell-free assay, competition with immobilised ligand | 1 µM | 94%
O=C(c1ccc(Nc2nccc(-c3cc4ccccc4s3)n2)cc1)N1CCC(N2CCCC2)CC1 | binding, competition with immobilised ligand | 1 µM | 4.6%
FC(F)(F)c1ccc2c(c1)nc(-c1cccnc1)n2C1CC1 | cell-free assay, competition with immobilised ligand | 1 µM | 100%
F[C@@H]1CCN(c2nccc(-c3cnn4ncccc34)n2)C1 | binding | 1 µM | 68%
O=C(Nc1c[nH]nc1C(=O)NC1CCNCC1)c1cc(F)cc(F)c1 | binding, competition with immobilised ligand | 1 µM | 100%
c1cncc(-c2cccc(Nc3nccc(NC4CCCCC4)n3)c2)c1 | binding, competition with immobilised ligand | 10 µM | 33%
CNC(=O)Nc1ccc2c(c1)[C@@]1(CC2)OC(=O)N(CC(=O)N(Cc2ccc(F)cc2)[C@@H](C)C(F)(F)F)C1=O | cell-free assay, competition with immobilised ligand | 1 µM | 76%
c1cnn2ncc(-c3ccnc(N4CCC45COC5)n3)c2c1 | binding | 1 µM | 3.3%
Nc1ncc2c(n1)-c1c([nH]c3ccc(C#CC4CC4)cc13)CCCC2 | binding, competition with immobilised ligand | 1 µM | 77%
CNCc1ccccc1-c1csc([C@@H](C)Nc2nc(C)nc3cc(OC)c(OC)cc23)c1 | cell-free assay, competition with immobilised ligand | 1 µM | 63%
O=C(c1ccc(Nc2ncc(Cl)c(-c3ccc(Cl)s3)n2)cc1)N1CCC(N2CCCC2)CC1 | binding, competition with immobilised ligand | 1 µM | 4.2%
CO[C@@H](C)c1c(Nc2ccc([C@H](N(C)C(=O)C3CCS(=O)(=O)CC3)C(F)(F)F)cc2)cnc2cc(Cl)nn12 | cell-free assay, competition with immobilised ligand | 1 µM | 100%
C[C@H]1CCN(c2nccc(-c3cnn4ncccc34)n2)C1 | binding | 1 µM | 2.3%
COCCOc1nc(-c2ccc(Cl)nc2)nc2c1CN(C(=O)c1ncn3ccccc13)CC2 | cell-free assay, competition with immobilised ligand | 0.1 µM | 100%
O=C(NCCCN1CCOCC1)c1ccc(Nc2nccc(-c3cc4ccccc4s3)n2)cc1 | binding, competition with immobilised ligand | 1 µM | 28%
CO[C@H]1CC[C@H](CNc2ccc(S(=O)(=O)NC(=O)c3ccc(N4CCN(CC5=C(c6ccc(Cl)cc6)CC(C)(C)CC5)CC4)cc3Oc3cnc4[nH]ccc4c3)cc2[N+](=O)[O-])CC1 | cell-free assay, competition with immobilised ligand | 1 µM | 73%
N[C@@H]1CCN(c2nccc(-c3cnn4ncccc34)n2)C1 | binding | 1 µM | 14%
O=c1nc(-c2ccccn2)sc2ccccc12 | binding, competition with immobilised ligand | 1 µM | 100%
CC1CCCN1c1nccc(-c2cnn3ncccc23)n1 (stereo not shown) | binding | 1 µM | 46%
